Experiment in all cases: BRET ratio titration, purified sensor
What all share (type): binding
Background: BRET reads energy transfer from a luciferase to a nearby fluorophore.

The target of one assay is Vcp157-Cp (CpYcgR). The note with it: read-out: KD(nM)^a; 3 nM sensor; pH 7.2, 100 mM KCl, 10 mM DTT, 0.1% BSA, 28 °C; Hill fit. In short, it runs like this: (§1)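 Coelenterazine-h substrate (60 μM in HEPES/KCl/300 mM ascorbate, pre-equilibrated ≥30 min at RT) added, 20 μL into 100 μL. Emission read at 460 and 530 nm, 28 °C, every 30 s for 10 min. BRET ratio taken at 2 min.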

Another assay has as its target tVYN-NtΔ (NtYcgRΔ). The note with it: read-out: KD(nM)^a; 3 nM sensor; pH 7.2, 100 mM KCl, 10 mM DTT, 0.1% BSA, 28 °C; Hill fit. An outline of the steps:
as §1

A further assay deals with T1, VYN-Ec (EcYcgR) (Escherichia coli, UniProt P76010).
T1 sequence (P76010 1-244): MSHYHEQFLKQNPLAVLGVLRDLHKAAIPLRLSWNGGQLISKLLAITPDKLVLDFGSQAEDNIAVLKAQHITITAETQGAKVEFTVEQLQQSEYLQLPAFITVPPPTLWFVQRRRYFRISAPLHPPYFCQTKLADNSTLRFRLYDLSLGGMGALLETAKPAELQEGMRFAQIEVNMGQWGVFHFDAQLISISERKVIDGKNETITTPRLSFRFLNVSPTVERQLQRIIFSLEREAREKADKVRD
In short, it runs like this: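 Coelenterazine-h prepared at 60 μM in HEPES/KCl/300 mM ascorbate (≥30 min RT), then added. Emission at 460 and 530 nm read at 30 s intervals for 10 min, 28 °C; BRET ratio taken 2 min post-substrate.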

In the next assay the target is Vcp173-Nt (NtYcgR). The note with it: read-out: KD(nM)^a; 3 nM sensor; pH 7.2, 100 mM KCl, 10 mM DTT, 0.1% BSA, 28 °C; Hill fit. In short, it runs like this: as §1
In a further assay the target is tVYN-Tb (TbYcgR). The settings on record: read-out: KD(nM)^a; 3 nM sensor; pH 7.2, 100 mM KCl, 10 mM DTT, 0.1% BSA, 28 °C; Hill fit. An outline of the steps: as §1
The target of another assay is VYN-Tb (TbYcgR). The settings on record: read-out: KD(nM)^a; 3 nM sensor; pH 7.2, 100 mM KCl, 10 mM DTT, 0.1% BSA, 28 °C; Hill fit. In short, it runs like this:
as §1

In a further assay the target is Vcp229-Nt (NtYcgR). The settings on record: read-out: KD(nM)^a; 3 nM sensor; pH 7.2, 100 mM KCl, 10 mM DTT, 0.1% BSA, 28 °C; Hill fit. An outline of the steps:
as §1

Another assay has as its target tVYN-Nt (NtYcgR). The settings on record: read-out: KD(nM)^a; 3 nM sensor; pH 7.2, 100 mM KCl, 10 mM DTT, 0.1% BSA, 28 °C; Hill fit. In short, it runs like this:
as §1

The target of the next assay is VYN-Nt (NtYcgR). The note with it: read-out: KD(nM)^a; 3 nM sensor; pH 7.2, 100 mM KCl, 10 mM DTT, 0.1% BSA, 28 °C; Hill fit. An outline of the steps: as §1

Structures are written as SMILES.

For orientation: Kd means the constant that tells how readily two partners part at equilibrium.

For the molecule `Nc1nc2c(ncn2[C@@H]2O[C@@H]3COP(=O)(O)O[C@H]4[C@@H](O)[C@H](n5cnc6c(=O)[nH]c(N)nc65)O[C@@H]4COP(=O)(O)O[C@H]3[C@H]2O)c(=O)[nH]1` [c-di-GMP], the Kd on Vcp157-Cp (CpYcgR) is 96 ± 6 nM; on tVYN-NtΔ (NtYcgRΔ), 54 ± 4 nM; at VYN-Ec (EcYcgR) it was 50 ± 4 nM; on Vcp173-Nt (NtYcgR) it was 17 ± 4 nM; on tVYN-Tb (TbYcgR) it was 12 ± 1 nM; at VYN-Tb (TbYcgR), 8 ± 0.4 nM. Besides, the Kd is 14 ± 1 nM at Vcp229-Nt (NtYcgR), 20 ± 1 nM on tVYN-Nt (NtYcgR) and 14 ± 4 nM on VYN-Nt (NtYcgR).

(Values after publication PMC7233196 (ACS chemical biology, 2020).)
